# From ChEMBL document CHEMBL1132938, “Novel synthetic oleanane and ursane triterpenoids with various enone functionalities in ring A as inhibitors of nitric oxide production in mouse macrophages” (J Med Chem, 2000)
# Legend:
# Assay type in all cases: functional; call rule not given here
# Mus musculus [1] = species on record: Mus musculus; assay: 50 percent inhibitory concentration of compound to inhibit nitric oxide production induced by IFN-gamma in mouse macrophages
# Outline: (§1)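 Peritoneal macrophages from female CD-1 mice (5-10 weeks old) were harvested 4 days after ip injection of 2 mL 4% thioglycollate. Cells were seeded at 2×10^5/well and incubated 48 h with 20 ng/mL recombinant mouse IFN-γ, with or without compound (DMSO, final ≤0.1%). Compounds were tested over 0.1 pM–1 μM (10-fold) or 0.01–40 μM (4-fold). Nitrite in the supernatant was measured by Griess reagent at 550 nm against a sodium nitrite standard, in triplicate. Values are the average of two experiments.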
# Mus musculus [2] = species on record: Mus musculus; assay: 50 percent inhibitory concentration of compound to inhibit nitric oxide production induced by IFN-gamma in mouse macrophages (Toxic above 1 uM); outline: as §1
# Mus musculus [3] = species on record: Mus musculus; assay: 50 percent inhibitory concentration of compound to inhibit nitric oxide production induced by IFN-gamma in mouse macrophages (Not active below 1 uM); outline: as §1
# Mus musculus [4] = species on record: Mus musculus; assay: (§2) Percent inhibition of nitric oxide production induced by IFN-uM concentration; set-up: concentration or dose not given beside the values
# Mus musculus [5] = species on record: Mus musculus; assay: 50 percent inhibitory concentration of compound to inhibit nitric oxide production induced by IFN-gamma in mouse macrophages (Not active below 10 uM); outline: as §1
# Mus musculus [6] = species on record: Mus musculus; assay: 50 percent inhibitory concentration of compound to inhibit nitric oxide production induced by IFN-gamma in mouse macrophages (Toxic above 10 uM); outline: as §1
# Mus musculus [7] = species on record: Mus musculus; assay: as §2
# Mus musculus [8] = species on record: Mus musculus; assay: 50 percent inhibitory concentration of compound to inhibit nitric oxide production induced by IFN-uM); outline: as §1
Structure (SMILES),Inhibition (Mus musculus [4]),other results
C[C@@H]1CC[C@]2(C(=O)O)CC[C@]3(C)C(=CC[C@@H]4[C@@]5(C)C=C(C#N)C(=O)C(C)(C)[C@@H]5CC[C@]43C)C2[C@H]1C (stereo partly specified),–,IC50 (Mus musculus [1]): 6.2 µM
CC1(C)CC[C@]2(C(=O)O)CC[C@]3(C)C(=CC[C@@H]4[C@@]5(C)C=C(C=O)C(=O)C(C)(C)[C@@H]5CC[C@]43C)C2C1 (stereo partly specified),–,IC50 (Mus musculus [2]): Not active below 1 uM; IC50 (Mus musculus [3]): Not active below 1 uM
CC(=O)OCC12CCC(C)(C)CC1C1=CC[C@@H]3[C@@]4(C)CC[C@H](OC(C)=O)C(C)(C)[C@@H]4CC[C@@]3(C)[C@]1(C)CC2 (stereo partly specified),4%,–
CC1(C)CCC2(CO)CC[C@]3(C)[C@@H](C2C1)[C@H](O)C[C@@H]1[C@@]2(C)CC[C@H](O)C(C)(C)[C@@H]2CC[C@]13C (stereo partly specified),20%,–
COC(=O)[C@]12CCC(C)(C)CC1C1=CC[C@@H]3[C@@]4(C)C=CC(=O)C=C4CC[C@@]3(C)[C@]1(C)CC2 (stereo partly specified),–,IC50 (Mus musculus [1]): > 40 µM
COC(=O)C12CCC(C)(C)CC1[C@H]1C(=O)C[C@@H]3[C@@]4(C)CC[C@H](O)C(C)(C)[C@@H]4CC[C@@]3(C)[C@]1(C)CC2 (stereo partly specified),0%,–
C[C@@H]1CC[C@]2(C(=O)O)CC[C@]3(C)C(=CC[C@@H]4[C@@]5(C)C=CC(=O)C(C)(C)[C@@H]5CC[C@]43C)C2[C@H]1C (stereo partly specified),41%,IC50 (Mus musculus [1]): 13 µM
CC1(C)CC[C@]2(C(=O)O)CC[C@]3(C)C(=CC[C@@H]4[C@@]5(C)C=CC(=O)C(C)(C)[C@@H]5CC[C@]43C)C2C1 (stereo partly specified),85%,–
C=C(C)[C@@H]1CC[C@]2(C)[C@H](CC=C3C4CC(C)(C)CC[C@]4(C(=O)O)CC[C@]32C)[C@@]1(C)CCC#N (stereo partly specified),33%,–
C=C(C)[C@@H]1CC[C@]2(C)[C@H](CC=C3C4[C@@H](C)[C@H](C)CC[C@]4(C(=O)O)CC[C@]32C)[C@@]1(C)CCC(=O)O (stereo partly specified),10%,–
COC(=O)[C@]12CC[C@@H](C)[C@H](C)C1C1=CC[C@@H]3[C@@]4(C)C=C(C#N)C(=O)C(C)(C)[C@@H]4CC[C@@]3(C)[C@]1(C)CC2 (stereo partly specified),–,IC50 (Mus musculus [1]): 5.1 µM
CC1(C)CC[C@]2(C(=O)O)CC[C@]3(C)C(=CC[C@@H]4[C@@]5(C)C=CC(=O)C=C5CC[C@]43C)C2C1 (stereo partly specified),–,IC50 (Mus musculus [1]): 13 µM
COC(=O)C12CCC(C)(C)CC1[C@H]1[C@H](O)C[C@@H]3[C@@]4(C)CC[C@H](OC(C)=O)C(C)(C)[C@@H]4CC[C@@]3(C)[C@]1(C)CC2 (stereo partly specified),0%,–
COC(=O)C12CCC(C)(C)CC1[C@]13O[C@H]1C[C@@H]1[C@@]4(C)CC[C@H](OC(C)=O)C(C)(C)[C@@H]4CC[C@@]1(C)[C@]3(C)CC2 (stereo partly specified),0%,–
C[C@@H]1CCC2(C(=O)O)CC[C@]3(C)C(=CC[C@@H]4[C@@]5(C)CC[C@H](O)C(C)(C)[C@@H]5CC[C@]43C)C2[C@H]1C (stereo partly specified),0%,IC50 (Mus musculus [5]): Not active below 10 uM; IC50 (Mus musculus [6]): Not active below 10 uM
COC(=O)C12CCC(C)(C)CC1C1=CC[C@@H]3[C@@]4(C)C=CC(=O)C(C)(C)[C@@H]4CC[C@@]3(C)[C@]1(C)CC2 (stereo partly specified),19%,IC50 (Mus musculus [1]): 31 µM
COC(=O)C12CCC(C)(C)CC1C1=CC[C@@H]3[C@@]4(C)CC[C@@H](Cl)C(C)(C)[C@@H]4CC[C@@]3(C)[C@]1(C)CC2 (stereo partly specified),2%,–
COC(=O)C12CC[C@@H](C)[C@H](C)C1C1=CC[C@@H]3[C@@]4(C)C=CC(=O)C(C)(C)[C@@H]4CC[C@@]3(C)[C@]1(C)CC2 (stereo partly specified),0%,–
CC(=O)OC[C@]12CCC(C)(C)CC1C(=O)[C@](C)([C@]1(C)CC[C@H]3C(C)(C)[C@@H](OC(C)=O)CC[C@]3(C)[C@H]1CC=O)CC2 (stereo partly specified),–,Inhibition (Mus musculus [7]): 52%
COC(=O)[C@]12CCC(C)(C)CC1C1=CC[C@@H]3[C@@]4(C)C=C(C=O)C(=O)C(C)(C)[C@@H]4CC[C@@]3(C)[C@]1(C)CC2 (stereo partly specified),–,IC50 (Mus musculus [3]): Not active below 1 uM; IC50 (Mus musculus [8]): Not active below 1 uM
CC(=O)O[C@H]1CC[C@]2(C)[C@H]3CC=C4[C@@H]5CC(C)(C)CC[C@]5(C(=O)O)CC[C@@]4(C)[C@]3(C)CC[C@H]2C1(C)C [ACETYL OLEANOLIC ACID],0%,–
C[C@]12CCC(=O)C=C1CC[C@@H]1[C@@H]2[C@@H](O)C[C@@]2(C)[C@H]1CC[C@]2(O)C(=O)CO [HYDROCORTISONE],80%,–
COC(=O)[C@]12CCC(C)(C)C[C@H]1C1=CC[C@@H]3[C@@]4(C)CC[C@H](O)C(C)(C)[C@@H]4CC[C@@]3(C)[C@]1(C)CC2 [METHYL OLEANOLATE],0%,–
CC1(C)CC[C@]2(C(=O)O)CC[C@]3(C)C(=CC[C@@H]4[C@@]5(C)CC[C@H](O)C(C)(C)[C@@H]5CC[C@]43C)[C@@H]2C1 [OLEANOLIC_ACID],38%,–
CC1(C)CC[C@]2(C(=O)O)CC[C@]3(C)C(=CC[C@@H]4[C@@]5(C)CCC(=O)C(C)(C)[C@@H]5CC[C@]43C)[C@@H]2C1 [OLEANONIC ACID],16%,–
